{"data": "Assay results gathered from unrelated publications", "target": "Serine/threonine-protein kinase Nek1 (NEK1, Homo sapiens, UniProt Q96PY6)", "Sequence (Q96PY6 1-1258, as in one of the studies)": "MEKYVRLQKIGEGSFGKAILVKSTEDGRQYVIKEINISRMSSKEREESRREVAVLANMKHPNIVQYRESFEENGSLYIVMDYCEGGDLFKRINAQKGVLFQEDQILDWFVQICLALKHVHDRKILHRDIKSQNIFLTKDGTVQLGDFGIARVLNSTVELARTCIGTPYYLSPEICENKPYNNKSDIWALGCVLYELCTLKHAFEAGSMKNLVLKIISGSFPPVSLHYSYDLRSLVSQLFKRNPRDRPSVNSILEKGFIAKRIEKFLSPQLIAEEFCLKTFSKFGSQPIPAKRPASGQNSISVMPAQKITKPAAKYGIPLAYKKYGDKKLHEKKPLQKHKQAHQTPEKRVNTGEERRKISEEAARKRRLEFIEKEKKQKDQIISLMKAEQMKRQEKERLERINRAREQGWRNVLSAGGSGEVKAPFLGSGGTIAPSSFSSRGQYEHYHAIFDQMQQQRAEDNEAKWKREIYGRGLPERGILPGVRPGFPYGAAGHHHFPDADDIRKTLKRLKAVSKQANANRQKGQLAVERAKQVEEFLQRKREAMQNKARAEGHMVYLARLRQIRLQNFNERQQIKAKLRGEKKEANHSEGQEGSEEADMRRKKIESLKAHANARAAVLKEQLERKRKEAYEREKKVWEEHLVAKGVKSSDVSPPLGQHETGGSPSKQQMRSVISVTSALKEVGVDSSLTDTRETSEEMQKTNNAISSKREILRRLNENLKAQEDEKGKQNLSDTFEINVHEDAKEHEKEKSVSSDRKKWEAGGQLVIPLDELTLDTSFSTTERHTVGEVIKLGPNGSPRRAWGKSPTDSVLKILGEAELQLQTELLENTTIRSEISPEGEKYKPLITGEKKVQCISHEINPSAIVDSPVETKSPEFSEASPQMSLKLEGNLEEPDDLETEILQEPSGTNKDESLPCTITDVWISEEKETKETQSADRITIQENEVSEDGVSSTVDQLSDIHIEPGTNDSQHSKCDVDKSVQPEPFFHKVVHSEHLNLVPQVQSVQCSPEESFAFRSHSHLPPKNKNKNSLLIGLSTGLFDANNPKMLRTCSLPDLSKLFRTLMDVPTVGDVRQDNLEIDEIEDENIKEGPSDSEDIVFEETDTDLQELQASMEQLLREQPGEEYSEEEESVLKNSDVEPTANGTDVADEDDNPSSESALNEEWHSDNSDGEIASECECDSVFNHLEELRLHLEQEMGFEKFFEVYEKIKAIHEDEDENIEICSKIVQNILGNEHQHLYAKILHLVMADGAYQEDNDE"}
{"SMILES": "COc1cc2ncnc(Nc3ccc(Oc4ccccc4)cc3C)c2cc1OC", "read-out": "enzyme activity", "mode": "inhibitor", "concentration": "1 µM", "measurement": "inhibition", "value": "-2%"}
{"SMILES": "O=C(Nc1cnn(-c2csc(C(=O)NC3COC3)c2)c1)Nc1c(F)cccc1Cl", "read-out": "enzyme activity", "mode": "inhibitor", "concentration": "5 µM", "measurement": "remaining activity", "value": "77.2%"}
{"SMILES": "CNc1cc(Oc2cc(C(=O)Nc3cc(N4CCN(C)CC4)cc(C(F)(F)F)c3)ccc2C)ncn1", "read-out": "target engagement in cells", "mode": "inhibitor", "method": "chemoproteomics", "cells": "Huh-7", "concentration": "1 µM", "measurement": "inhibition", "value": "-12.5%"}
{"SMILES": "CCOCCn1cc(C(=O)Nc2ccc(-n3nc(-c4cccnc4)cc3C(F)(F)F)cn2)ccc1=O", "read-out": "cell-free assay", "method": "competition with immobilised ligand", "concentration": "1 µM", "measurement": "remaining binding", "value": "100%"}
{"SMILES": "COc1cc(Cl)c(C(=O)N[C@@H](CN[C@H]2CC[C@@H](N)CC2)Cc2ccc(C#N)cc2)cc1-c1ccc(CN[C@H](C)c2ccc(C)cc2)o1", "read-out": "enzyme activity", "mode": "inhibitor", "concentration": "1 µM", "measurement": "remaining activity", "value": "93%"}
{"SMILES": "O=C1Nc2ccc(Cl)cc2C1=Cc1cc(Cl)c(O)c(Cl)c1", "read-out": "cell-free assay", "concentration": "0.5 µM", "measurement": "remaining signal", "value": "81.5%"}
{"SMILES": "C[C@H](c1ccnc(Nc2nc3ccc(-c4cc(N(C)C)ncn4)cc3[nH]2)c1)N1CCN(C(=O)CC(F)(F)F)CC1", "read-out": "cell-free assay", "method": "competition with immobilised ligand", "concentration": "0.1 µM", "measurement": "remaining binding", "value": "93%"}
{"SMILES": "c1ccc(CNc2nc(N3CCOc4ccccc43)nc3c2CCCC3)cc1", "read-out": "target engagement in cells", "mode": "inhibitor", "method": "chemoproteomics", "concentration": "20 mM", "measurement": "inhibition", "value": "-7.6%"}
{"SMILES": "O=C(Nc1cnc(Oc2ccc(F)cc2)nc1)N1CCc2ncccc2[C@@H]1c1ccc(F)cc1", "read-out": "cell-free assay", "method": "competition with immobilised ligand", "concentration": "1 µM", "measurement": "remaining binding", "value": "84%"}
{"SMILES": "O=C(Nc1cnn(-c2csc(C(=O)NC3COC3)c2)c1)Nc1ccccc1Cl", "read-out": "enzyme activity", "mode": "inhibitor", "concentration": "5 µM", "measurement": "remaining activity", "value": "112%"}
{"SMILES": "CC(C)(C)c1nc(-c2cccc(NS(=O)(=O)c3c(F)cccc3F)c2F)c(-c2ccnc(N)n2)s1", "read-out": "enzyme activity", "mode": "inhibitor", "method": "radiometric", "concentration": "1 µM", "measurement": "remaining activity", "value": "63%"}
{"SMILES": "CNC(=O)c1ccc(Nc2ncc(C(F)(F)F)c(NCc3nccnc3N(C)S(C)(=O)=O)n2)cc1", "read-out": "cell-free assay", "method": "competition with immobilised ligand", "concentration": "0.1 µM", "measurement": "remaining binding", "value": "75%"}
{"SMILES": "CCN1CCN(Cc2ccc(NC(=O)c3ccc(C)c(/C=C/c4cnc5[nH]ccc5c4OC)c3)cc2C(F)(F)F)CC1", "read-out": "target engagement in cells", "mode": "inhibitor", "method": "chemoproteomics", "cells": "A-375", "concentration": "5 µM", "measurement": "inhibition", "value": "-11.6%"}
{"SMILES": "Cc1c(NC(=O)c2cc(C(N)=O)nc3cc(F)ccc23)c(C(F)(F)F)nn1Cc1ccc(C(C)(C)C)cc1", "read-out": "cell-free assay", "method": "competition with immobilised ligand", "concentration": "1 µM", "measurement": "remaining binding", "value": "97%"}
{"SMILES": "O=C1NC(=O)c2cc(Nc3ccc(F)cc3)c(Nc3ccc(F)cc3)cc21", "read-out": "cell-free assay", "concentration": "0.5 µM", "measurement": "remaining signal", "value": "88%"}
{"SMILES": "C[C@@H](c1cccc(C#N)c1)n1cc(Cl)cc(C(N)=O)c1=N", "read-out": "cell-free assay", "method": "competition with immobilised ligand", "concentration": "1 µM", "measurement": "remaining binding", "value": "100%"}
{"SMILES": "Nc1ncnc2occ(-c3ccc(NC(=O)Nc4cc(C(F)(F)F)ccc4F)cc3)c12", "read-out": "cell-free assay", "mode": "inhibitor", "concentration": "20 µM", "measurement": "remaining signal", "value": "22%"}
{"SMILES": "COc1ccc(COc2ccc(Cc3cnc(N)nc3N)cc2OC)cc1", "read-out": "cell-free assay", "concentration": "0.5 µM", "measurement": "remaining signal", "value": "95.6%"}
{"SMILES": "CO[C@@H](C)c1c(Nc2ccc([C@@H](N(C)C(=O)C3CCS(=O)(=O)CC3)C(F)(F)F)cc2)cnc2cc(Cl)nn12", "read-out": "cell-free assay", "method": "competition with immobilised ligand", "concentration": "1 µM", "measurement": "remaining binding", "value": "100%"}
{"SMILES": "Cn1cnc(Br)c1C1=CN(c2ncnc3[nH]cnc23)CCS1", "read-out": "enzyme activity", "mode": "inhibitor", "method": "radiometric", "concentration": "2 µM", "measurement": "inhibition", "value": "96.5%"}
{"SMILES": "CC/C(=N\\NC(=O)NCc1cccc(O)c1)c1ccc(O)c(C)c1O", "read-out": "enzyme activity", "mode": "inhibitor", "concentration": "0.1 µM", "measurement": "inhibition", "value": "-6%"}
{"SMILES": "CC(C)(O)[C@H]1CC[C@H](Nc2ccc3ncc(-c4cccc(C(F)(F)F)c4)n3n2)CC1", "read-out": "enzyme activity", "mode": "inhibitor", "concentration": "1 µM", "measurement": "remaining activity", "value": "48.3%"}
